These results are taken from ChEMBL document CHEMBL4177549, “Malonylginsenosides with Potential Antidiabetic Activities from the Flower Buds of Panax ginseng” (J Nat Prod, 2017).

Assay [1] relates to L6. As to the kind of experiment: Induction of glucose consumption in differentiated rat L6 cells at 20 uM incubated for 12 hrs in presence of 0.5% bovine serum albumin and low-glucose by glucose oxidase method. It is filed as functional, cell-based. An outline of the steps:
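L6 myoblasts were grown in high-glucose DMEM with 10% FBS and then differentiated into myotubes in 2% FBS for 4−6 days. The myotubes were treated for 12 h in low-glucose (1000 mg/L) DMEM with 0.5% BSA. Medium glucose was measured by glucose oxidase. Consumption was calculated as the glucose in cell-free blank wells minus the glucose in wells with cells.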

The target of assay [2] is T1, AMPK alpha2/beta1/gamma1 (Homo sapiens) (UniProt P54646+P54619+Q9Y478). As to the kind of experiment: Activation of recombinant AMPKalpha2beta1gamma1 (unknown origin) expressed in Escherichia coli BL21 in presence of CaMKKbeta (unknown origin) incubated for 45 mins in presence of substrate-1 peptide and ATP by HTRF assay relative to untreated control.
A further assay concerns the target AMPK alpha2/beta1/gamma1 (Homo sapiens, UniProt P54619+P54646+Q9Y478). Briefly: Activation of recombinant AMPKalpha2beta1gamma1 (unknown origin) expressed in Escherichia coli BL21 in presence of CaMKKbeta (unknown origin) incubated for 45 mins in presence of substrate-1 peptide and ATP by HTRF assay.
Assay [3] concerns the target T1, AMPK alpha2/beta1/gamma1 (Homo sapiens). Briefly: Activation of recombinant AMPKalpha2beta1gamma1 (unknown origin) expressed in Escherichia coli BL21 in presence of CaMKKbeta (unknown origin) at 10 uM incubated for 45 mins in presence of substrate-1 peptide and ATP by HTRF assay relative to untreated control.
For assay [4], the system named is L6. As to the kind of experiment: Induction of glucose consumption in differentiated rat L6 cells at 10 uM incubated for 12 hrs in presence of 0.5% bovine serum albumin and low-glucose by glucose oxidase method. It is filed as functional, cell-based. An outline of the steps: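 L6 myoblasts grown in high-glucose (4500 mg/L) DMEM with 10% FBS, then differentiated to myotubes in high-glucose DMEM with 2% FBS for 4−6 days. Compound added in 0.5% BSA low-glucose (1000 mg/L) DMEM for 12 h. Medium glucose read by glucose oxidase method. Consumption calculated as cell-free blank wells minus wells with cells.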

Activity calls are given as the source filed them. The calls are words filed in the database; no cut-off is given here.

Sequence of AMPK alpha2/beta1/gamma1 (P54646 whole entry): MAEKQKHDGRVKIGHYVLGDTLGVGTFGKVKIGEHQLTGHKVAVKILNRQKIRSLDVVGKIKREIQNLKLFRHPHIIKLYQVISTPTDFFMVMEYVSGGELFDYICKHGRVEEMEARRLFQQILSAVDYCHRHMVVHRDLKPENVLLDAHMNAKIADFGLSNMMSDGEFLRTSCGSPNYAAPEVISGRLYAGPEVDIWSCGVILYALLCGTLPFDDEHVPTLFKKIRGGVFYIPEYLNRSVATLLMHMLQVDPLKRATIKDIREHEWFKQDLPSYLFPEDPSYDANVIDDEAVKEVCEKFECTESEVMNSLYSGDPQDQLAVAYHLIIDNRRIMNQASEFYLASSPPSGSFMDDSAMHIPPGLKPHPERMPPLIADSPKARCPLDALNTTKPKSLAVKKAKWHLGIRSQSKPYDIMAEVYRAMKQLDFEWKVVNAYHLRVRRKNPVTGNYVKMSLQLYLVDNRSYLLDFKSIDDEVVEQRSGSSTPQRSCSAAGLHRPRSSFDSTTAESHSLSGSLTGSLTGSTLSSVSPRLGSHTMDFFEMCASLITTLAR
Sequence of AMPK alpha2/beta1/gamma1 (P54619 whole entry): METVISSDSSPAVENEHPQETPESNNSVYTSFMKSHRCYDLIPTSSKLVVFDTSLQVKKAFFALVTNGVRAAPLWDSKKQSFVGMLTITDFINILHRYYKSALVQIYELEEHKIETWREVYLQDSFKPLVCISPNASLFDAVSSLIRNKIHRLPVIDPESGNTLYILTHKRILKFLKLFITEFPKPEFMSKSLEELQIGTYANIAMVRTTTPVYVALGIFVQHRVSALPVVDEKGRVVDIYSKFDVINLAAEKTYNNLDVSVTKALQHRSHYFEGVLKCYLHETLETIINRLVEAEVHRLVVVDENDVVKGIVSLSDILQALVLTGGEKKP
Sequence of AMPK alpha2/beta1/gamma1 (Q9Y478 whole entry): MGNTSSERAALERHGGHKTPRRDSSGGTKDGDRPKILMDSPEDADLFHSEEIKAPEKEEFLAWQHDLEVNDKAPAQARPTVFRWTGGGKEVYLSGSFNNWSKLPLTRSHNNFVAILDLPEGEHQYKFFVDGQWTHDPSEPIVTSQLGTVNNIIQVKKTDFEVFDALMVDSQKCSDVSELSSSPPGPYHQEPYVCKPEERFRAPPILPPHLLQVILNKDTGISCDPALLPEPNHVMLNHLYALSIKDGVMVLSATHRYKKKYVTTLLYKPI
T1 sequence (P54619 whole entry partner): as the sequence (P54619 whole entry) above
T1 sequence (P54646 whole entry): as the sequence (P54646 whole entry) above
T1 sequence (Q9Y478 2-270 partner limits assumed): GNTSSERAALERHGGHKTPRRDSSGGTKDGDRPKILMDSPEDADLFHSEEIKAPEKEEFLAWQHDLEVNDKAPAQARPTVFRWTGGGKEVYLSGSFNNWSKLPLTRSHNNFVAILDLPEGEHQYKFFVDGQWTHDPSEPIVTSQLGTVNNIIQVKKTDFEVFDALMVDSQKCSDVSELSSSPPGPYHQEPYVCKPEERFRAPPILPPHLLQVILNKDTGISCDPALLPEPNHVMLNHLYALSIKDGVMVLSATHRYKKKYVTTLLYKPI

As to `CC(C)=CCC[C@](C)(O[C@@H]1O[C@H](CO[C@@H]2OC[C@H](O)[C@H](O)[C@H]2O)[C@@H](O)[C@H](O)[C@H]1O)[C@H]1CC[C@]2(C)[C@@H]1[C@H](O)C[C@@H]1[C@@]3(C)CC[C@H](O[C@@H]4O[C@H](CO)[C@@H](O)[C@H](O)[C@H]4O[C@@H]4O[C@H](COC(=O)CC(=O)O)[C@@H](O)[C@H](O)[C@H]4O)C(C)(C)[C@@H]3CC[C@]12C`, in the assay on L6 [1], the result was Active.

Consider `CC(C)=CCC[C@](C)(O[C@@H]1O[C@H](CO)[C@@H](O)[C@H](O)[C@H]1O)[C@H]1CC[C@]2(C)[C@@H]1[C@H](O)C[C@@H]1[C@@]3(C)CC[C@H](O[C@@H]4O[C@H](CO)[C@@H](O)[C@H](O)[C@H]4O[C@@H]4O[C@H](CO)[C@@H](OC(=O)CC(=O)O)[C@H](O)[C@H]4O)C(C)(C)[C@@H]3CC[C@]12C`, for which the fold change (FC) in assay [2] lay within 1.7 to 4.7. On AMPK alpha2/beta1/gamma1, the half-maximal effective concentration (EC50) fell in the range of 16.8 to 2800 nM.

Regarding `CC(C)=CCC[C@](C)(O[C@@H]1O[C@H](CO[C@@H]2OC[C@H](O)[C@H](O)[C@H]2O)[C@@H](O)[C@H](O)[C@H]1O)[C@H]1CC[C@]2(C)[C@@H]1[C@H](O)C[C@@H]1[C@@]3(C)CC[C@H](O[C@@H]4O[C@H](CO)[C@@H](O)[C@H](O)[C@H]4O[C@@H]4O[C@H](CO)[C@@H](OC(=O)CC(=O)O)[C@H](O)[C@H]4O)C(C)(C)[C@@H]3CC[C@]12C`, in assay [2], the fold change (FC) fell in the range of 1.7 to 4.7. Also, the EC50 on AMPK alpha2/beta1/gamma1 fell in the range of 16.8 to 2800 nM.

For `CC(C)=CCC[C@](C)(O[C@@H]1O[C@H](CO[C@@H]2O[C@H](CO)[C@@H](OC(=O)CC(=O)O)[C@H](O)[C@H]2O)[C@@H](O)[C@H](O)[C@H]1O)[C@H]1CC[C@]2(C)[C@@H]1[C@H](O)C[C@@H]1[C@@]3(C)CC[C@H](O[C@@H]4O[C@H](CO)[C@@H](O)[C@H](O)[C@H]4O[C@@H]4O[C@H](CO)[C@@H](O)[C@H](O)[C@H]4O)C(C)(C)[C@@H]3CC[C@]12C`, in assay [2], the fold change (FC) lay within 1.7 to 4.7. Moreover, at AMPK alpha2/beta1/gamma1, the EC50 was 16.8 to 2800 nM.

Consider `CC(C)=CCC[C@](C)(O[C@@H]1O[C@H](CO)[C@@H](O)[C@H](O)[C@H]1O)[C@H]1CC[C@]2(C)[C@@H]1[C@H](O)C[C@@H]1[C@@]3(C)CC[C@H](O[C@@H]4O[C@H](CO)[C@@H](O)[C@H](O)[C@H]4O[C@@H]4O[C@H](COC(=O)CC(=O)O)[C@@H](O)[C@H](O)[C@H]4O)C(C)(C)[C@@H]3CC[C@]12C`, for which the fold change (FC) in assay [2] lay in the range of 1.7 to 4.7. Moreover, the EC50 on AMPK alpha2/beta1/gamma1 is 16.8 to 2800 nM.

Turning to `CC(C)=CCC[C@](C)(O[C@@H]1O[C@H](CO)[C@@H](O)[C@H](O)[C@H]1O)[C@H]1CC[C@]2(C)[C@@H]1[C@H](O)C[C@@H]1[C@@]3(C)CC[C@H](O)C(C)(C)[C@@H]3[C@@H](O[C@@H]3O[C@H](COC(=O)CC(=O)O)[C@@H](O)[C@H](O)[C@H]3O[C@@H]3O[C@@H](C)[C@H](O)[C@@H](O)[C@H]3O)C[C@]12C`, the result with L6 [1] was Active.

Regarding `CC(C)=CCC[C@](C)(O[C@@H]1O[C@H](CO[C@@H]2O[C@H](CO)[C@@H](O)[C@H](O)[C@H]2O)[C@@H](O)[C@H](O)[C@H]1O)[C@H]1CC[C@]2(C)[C@@H]1[C@H](O)C[C@@H]1[C@@]3(C)CC[C@H](O[C@@H]4O[C@H](CO)[C@@H](O)[C@H](O)[C@H]4O[C@@H]4O[C@H](COC(=O)CC(=O)O)[C@@H](O)[C@H](O)[C@H]4O)C(C)(C)[C@@H]3CC[C@]12C`, the fold change (FC) in assay [2] is 1.7 to 4.7. The EC50 at AMPK alpha2/beta1/gamma1 lay within 16.8 to 2800 nM.

On to `CC(C)=CCC[C@](C)(O[C@@H]1O[C@H](CO)[C@@H](O)[C@H](O)[C@H]1O)[C@H]1CC[C@]2(C)[C@@H]1[C@H](O)C[C@@H]1[C@@]3(C)CC[C@H](O[C@@H]4O[C@H](CO)[C@@H](O)[C@H](O)[C@H]4O[C@@H]4O[C@H](CO)[C@@H](O)[C@H](O)[C@H]4O)C(C)(C)[C@@H]3CC[C@]12C` [GINSENOSIDE RD], for which, at AMPK alpha2/beta1/gamma1, the EC50 fell in the range of 16.8 to 2800 nM.

As for `CC(C)=CCC[C@](C)(O[C@@H]1O[C@H](CO[C@@H]2O[C@@H](CO)[C@H](O)[C@H]2O)[C@@H](O)[C@H](O)[C@H]1O)[C@H]1CC[C@]2(C)[C@@H]1[C@H](O)C[C@@H]1[C@@]3(C)CC[C@H](O[C@@H]4O[C@H](CO)[C@@H](O)[C@H](O)[C@H]4O[C@@H]4O[C@H](COC(=O)CC(=O)O)[C@@H](O)[C@H](O)[C@H]4O)C(C)(C)[C@@H]3CC[C@]12C`, the fold change (FC) in assay [2] fell in the range of 1.7 to 4.7. At AMPK alpha2/beta1/gamma1, the EC50 was in the range of 16.8 to 2800 nM.

In the case of `COc1ccc2cc3[n+](cc2c1OC)CCc1cc2c(cc1-3)OCO2`, in assay [3], the result was Active.

Consider `CC(C)=CCC[C@](C)(O[C@@H]1O[C@H](CO[C@@H]2OC[C@H](O)[C@H](O)[C@H]2O)[C@@H](O)[C@H](O)[C@H]1O)[C@H]1CC[C@]2(C)[C@@H]1[C@H](O)C[C@@H]1[C@@]3(C)CC[C@H](O[C@@H]4O[C@H](CO)[C@@H](O)[C@H](O)[C@H]4O[C@@H]4O[C@H](CO)[C@@H](O)[C@H](O)[C@H]4O)C(C)(C)[C@@H]3CC[C@]12C` [GINSENOSIDE RB2], for which the outcome in the assay with L6 [1] and in the assay with L6 [4] was Active. For the same molecule, the fold change (FC) in assay [2] stood at 4.7. The EC50 at AMPK alpha2/beta1/gamma1 was determined as 16.8 nM.

Turning to `CC(C)=CCC[C@](C)(O[C@@H]1O[C@H](CO[C@@H]2O[C@H](CO)[C@@H](O)[C@H](O)[C@H]2O)[C@@H](O)[C@H](O)[C@H]1O)[C@H]1CC[C@]2(C)[C@@H]1[C@H](O)C[C@@H]1[C@@]3(C)CC[C@H](O[C@@H]4O[C@H](CO)[C@@H](O)[C@H](O)[C@H]4O[C@@H]4O[C@H](CO)[C@@H](O)[C@H](O)[C@H]4O)C(C)(C)[C@@H]3CC[C@]12C` [GINSENOSIDE RB1], at AMPK alpha2/beta1/gamma1, the concentration for a half-maximal effect (EC50) was in the range of 16.8 to 2800 nM.
